For orientation: pIC50 means the IC50 on a negative log10 scale, so that one unit is a factor of ten. Usually IC20 stands for the point of the concentration-response curve where the effect stands at 20%. A low value points to greater potency. One may read the IC90 as the concentration needed for an effect of 90%.

Experimental findings from ChEMBL document CHEMBL1132387, “N-arylpiperazinone inhibitors of farnesyltransferase: discovery and biological activity” (J Med Chem, 1999) are described below.

Assay [1] has as its target Protein farnesyltransferase (Homo sapiens, UniProt P49354+P49356). As to the kind of experiment: Inhibition of [3H]FPP incorporation into recombinant human K-Ras by Farnesyltransferase. It counts as protein-complex assay. The method in brief:
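FTase-catalyzed incorporation of [³H]FPP into recombinant human K-Ras protein. IC50 is the compound concentration giving 50% inhibition of that incorporation.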

The subject of assay [2] is Rat1. As to the kind of experiment: Highest concentration compatible with 80% cell survival in cultured RAT1 cells. To be noted: Rattus norvegicus. It counts as functional. The method in brief:
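Normal RAT1 cells in culture, with viability read by MTT staining. The value is the highest compound concentration compatible with 80% cell survival.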

For assay [3], the system named is Rat1. As to the kind of experiment: Inhibition of anchorage-independent growth by 90% in human K-ras-transformed RAT1 cells in soft agar. It counts as functional. To be noted: Rattus norvegicus. The method in brief: (§1)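 RAT1 cells transformed with human H- or K-ras were suspended in soft agar to measure colony formation. IC90 is the concentration inhibiting anchorage-independent growth by 90% relative to vehicle-treated control. Values are reported as ranges.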

Another assay relates to MCF7. As to the kind of experiment: Concentration required to inhibit growth of human tumor MCF-7 cells line on poly(HEMA) coated microtiter plate. The assay is classed as functional, cell-based. The essentials:
(§2)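 Anchorage-independent growth assay: cells grown on poly(HEMA)-coated microtiter plates. IC50 is the compound concentration that inhibits 50% of cell growth.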

Assay [4] has as its target Geranylgeranyl transferase type I (Homo sapiens, UniProt P49354+P53609). Briefly: Inhibition of [3H]GGPP incorporation into recombinant human RhoA by Geranylgeranyl transferase type I. The assay is classed as protein-complex assay. The essentials:
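GGTase I-catalyzed incorporation of [³H]GGPP into recombinant human RhoA protein. IC50 is the concentration giving 50% inhibition.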

The subject of assay [5] is Mus musculus. As to the kind of experiment: Tumor growth inhibition against subcutaneously injected H-ras-Rat1 cells in female nude mice after continuous infusion of 14 mg/kg/day. It counts as functional. The following applies: route subcutaneous. The method in brief:
(§3)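 Female nude mice were injected subcutaneously with H- or K-ras-transformed RAT1 cells. Treatment began 24 h later with vehicle (50% DMSO/water) or compound, n = 8–10, for about 14 days. Dosing was once-daily subcutaneous injection or continuous sc infusion by implanted Alzet osmotic pump. Tumor growth inhibition is relative to vehicle controls.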

Assay [6] deals with Rat1. As to the kind of experiment: Inhibition of anchorage-independent growth by 90% in human H-ras-transformed RAT1 cells in soft agar. The following applies: Rattus norvegicus. It counts as functional. The method in brief: as §1
The next assay has as its system DLD-1. As to the kind of experiment: Concentration required to inhibit growth of human tumor DLD1 cell line on poly(HEMA) coated microtiter plate. It counts as functional, cell-based. The method in brief: as §2
The subject of assay [7] is Rat1. As to the kind of experiment: Inhibition of anchorage independent growth of H-ras-transformed RAT1 cells on poly(HEMA) coated microtiter plate. It counts as functional, cell-based. To be noted: Rattus norvegicus. The method in brief: as §2
Assay [8] deals with Mus musculus. As to the kind of experiment: Tumor growth inhibition against subcutaneously injected H-ras Rat1 cells in female nude mice after continuous infusion of 1.4 mg/kg/day. It counts as functional. The following applies: route subcutaneous. The essentials: as §3
The test system of assay [9] is Rat1. Briefly: Inhibition of anchorage-independent growth by 90% of human K-ras-transformed RAT1 cells in soft agar. It counts as functional. To be noted: Rattus norvegicus. The essentials: as §1

Molecules are shown by their SMILES. pIC50: −log10 of the molar value. “And” between values parts separate entries of the source, which are not always exact repeats. Equal values may be shown once.

`CCCC[C@H]1CN(C(=O)c2cccc3ccccc23)CCN1Cc1cncn1Cc1ccccc1`: in assay [1], the pIC50 is 6.31.
For `CCCC[C@H]1CN(C(=O)c2cccc3ccccc23)CCN1Cc1c[nH]cn1`, in assay [1], the pIC50 is 5.14.
Same read-out and setting: the figure for `C[C@@H]1CN(c2cccc(Cl)c2)C(=O)CN1Cc1cncn1Cc1ccc(C#N)cc1` is 7.10; for `CCCC[C@H]1CN(c2cccc(Cl)c2)C(=O)CN1Cc1cncn1Cc1ccc(C#N)cc1` it is 9.96.
In the assay on Rat1 [2], `CCS(=O)(=O)C[C@@H]1CN(c2cccc(Cl)c2)C(=O)CN1Cc1cncn1Cc1ccc(C#N)cc1` had an IC20 greater than 100000 nM. Also, the pIC50 in assay [1] was 9.74; in the assay with MCF7 it was 8.30; in assay [4], less than 4.00; with DLD-1, 5.82; with Rat1 [7] it was 8.10. Also, the IC90 in the assay on Rat1 [3] stood at 1000 nM; with Rat1 [6], 30 nM. The Tumor growth inhibition in the assay on Mus musculus [5] was 100% and 60%; in the assay on Mus musculus [8], 73%.
`CCCC[C@H]1CN(c2cccc(C)c2C)C(=O)CN1Cc1cncn1Cc1ccc(C#N)cc1` showed a 20% effect concentration (IC20) with Rat1 [2] of 25000 nM. Further, the results for the negative logarithm of the IC50 (pIC50) (in assay [1]; in [4]; in the assay on Rat1 [7]) were 9.36, 5.00 and 7.55, respectively. Further, the concentration for an effect of 90% (IC90) came out at 2500 nM in the assay on Rat1 [9] and 100 nM with Rat1 [6].
For `CCCC[C@H]1CN(C(=O)c2cccc3ccccc23)CCN1Cc1cncn1Cc1ccc(C#N)cc1`, the pIC50 in assay [1] was 7.68.
Take `C[C@H]1CN(c2cccc(Cl)c2)C(=O)CN1Cc1cncn1Cc1ccc(C#N)cc1`: the pIC50 in [1] was 8.05.
The same measure, in the same setting: the same measure for `CCCC[C@H]1CN(C(=O)c2cccc3ccccc23)CCN1C[C@@H](N)S`: 9.00.
